Experimental data taken from ChEMBL document CHEMBL3046951, “Volatile constituents from the leaves of Callicarpa japonica Thunb. and their antibacterial activities” (2004).

Key:
Type in all cases: functional
Salmonella typhimurium [1] = experiment: Antimicrobial activity against Salmonella enterica subsp. enterica serovar Typhimurium ATCC 14028 assessed as growth inhibition rate at 24 mg/l after 72 hr by spectrophotometry; conditions: ATCC 14028, 72 h, read-out: GI
Procedure, shortened: (§1)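 Salmonella Typhimurium ATCC 14028 grown in nutrient broth at 30 °C, precultured 24 h, then subcultured 1:100 for 18 h before testing. Single volatile compounds (>95% pure) were added. OD was read every 24 h over 72 h in a Bioscreen C, with 10% Tween 80 as the comparison control.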

Salmonella typhimurium [2] = experiment: Antimicrobial activity against Salmonella enterica subsp. enterica serovar Typhimurium ATCC 14028 assessed as growth inhibition rate at 2.4 mg/l after 72 hr by spectrophotometry; conditions: ATCC 14028, 72 h, read-out: GI; procedure, shortened: as §1
Salmonella typhimurium [3] = experiment: Antimicrobial activity against Salmonella enterica subsp. enterica serovar Typhimurium ATCC 14028 assessed as growth inhibition rate at 0.24 mg/l after 72 hr by spectrophotometry; conditions: ATCC 14028, 72 h, read-out: GI; procedure, shortened: as §1
Salmonella typhimurium [4] = experiment: Antimicrobial activity against Salmonella enterica subsp. enterica serovar Typhimurium ATCC 14028 assessed as growth inhibition rate at 0.03 mg/l after 72 hr by spectrophotometry; conditions: ATCC 14028, 72 h, read-out: GI; procedure, shortened: as §1
Bacillus cereus [5] = experiment: Antimicrobial activity against Bacillus cereus ATCC 11778 assessed as growth inhibition rate at 24 mg/l after 72 hr by spectrophotometry; conditions: ATCC 11778, 72 h, read-out: GI
Procedure, shortened: (§2)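 Pure volatile compounds (purity >95%; one at 90%) were tested against B. cereus ATCC 11778. The strain was grown at 30 °C in nutrient broth for 24 h, then subcultured for 18 h. Optical density was read in a Bioscreen C every 24 h for 72 h, with 10% Tween 80 as the control.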

Bacillus cereus [6] = experiment: Antimicrobial activity against Bacillus cereus ATCC 11778 assessed as growth inhibition rate at 2.4 mg/l after 72 hr by spectrophotometry; conditions: ATCC 11778, 72 h, read-out: GI; procedure, shortened: as §2
Bacillus cereus [7] = experiment: Antimicrobial activity against Bacillus cereus ATCC 11778 assessed as growth inhibition rate at 0.24 mg/l after 72 hr by spectrophotometry; conditions: ATCC 11778, 72 h, read-out: GI; procedure, shortened: as §2
Bacillus cereus [8] = experiment: Antimicrobial activity against Bacillus cereus ATCC 11778 assessed as growth inhibition rate at 0.03 mg/l after 72 hr by spectrophotometry; conditions: ATCC 11778, 72 h, read-out: GI; procedure, shortened: as §2
Bacillus cereus [9] = experiment: Antimicrobial activity against Bacillus cereus ATCC 11778 assessed as growth inhibition rate at 1.2 mg/l after 72 hr by spectrophotometry; conditions: ATCC 11778, 72 h, read-out: GI
Procedure, shortened: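 Pure volatile compounds (>95% purity; 2,4-heptadienal 90%) identified in the leaf extract were tested against B. cereus ATCC 11778 in nutrient broth at 30 °C. The inoculum was grown 24 h, then subcultured (0.1 mL into 9.9 mL) for 18 h. Optical density was read in a Bioscreen C every 24 h for 72 h against a 10% Tween 80 control.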

Staphylococcus aureus [10] = experiment: Antimicrobial activity against Staphylococcus aureus ATCC 25923 assessed as growth inhibition rate at 1.2 mg/l after 72 hr by spectrophotometry; conditions: ATCC 25923, 72 h, read-out: GI
Procedure, shortened: (§3)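 Authentic volatiles (>95% purity; 2,4-heptadienal 90%) tested against 18 h subcultures. Growth media: E. coli O157:H7 and S. aureus in tryptic soy broth at 37 °C; L. monocytogenes in tryptic soy broth at 30 °C; V. parahaemolyticus in tryptic soy broth + 3% NaCl at 37 °C; S. typhimurium in nutrient broth at 30 °C. Bioscreen C OD every 24 h for 72 h versus 10% Tween 80 control.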

Listeria monocytogenes [11] = experiment: Antimicrobial activity against Listeria monocytogenes ATCC 19111 assessed as growth inhibition rate at 12 mg/l after 72 hr by spectrophotometry; conditions: ATCC 19111, 72 h, read-out: GI
Procedure, shortened: (§4)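 L. monocytogenes was grown at 30 °C in tryptic soy broth, subcultured for 18 h, and exposed to pure volatile compounds (>95% purity). Growth was followed by Bioscreen C optical density every 24 h for 72 h against a 10% Tween 80 control.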

Escherichia coli [12] = experiment: Antimicrobial activity against Escherichia coli O157:H7 ATCC 43894 assessed as growth inhibition rate at 24 mg/l after 72 hr by spectrophotometry; conditions: O157:H7 ATCC 43894, 72 h, read-out: GI
Escherichia coli [13] = experiment: Antimicrobial activity against Escherichia coli O157:H7 ATCC 43894 assessed as growth inhibition rate at 2.4 mg/l after 72 hr by spectrophotometry; conditions: O157:H7 ATCC 43894, 72 h, read-out: GI
Escherichia coli [14] = experiment: Antimicrobial activity against Escherichia coli O157:H7 ATCC 43894 assessed as growth inhibition rate at 0.24 mg/l after 72 hr by spectrophotometry; conditions: O157:H7 ATCC 43894, 72 h, read-out: GI
Escherichia coli [15] = experiment: Antimicrobial activity against Escherichia coli O157:H7 ATCC 43894 assessed as growth inhibition rate at 0.03 mg/l after 72 hr by spectrophotometry; conditions: O157:H7 ATCC 43894, 72 h, read-out: GI
Staphylococcus aureus [16] = experiment: Antimicrobial activity against Staphylococcus aureus ATCC 25923 assessed as growth inhibition rate at 0.24 mg/l after 72 hr by spectrophotometry; conditions: ATCC 25923, 72 h, read-out: GI
Staphylococcus aureus [17] = experiment: Antimicrobial activity against Staphylococcus aureus ATCC 25923 assessed as growth inhibition rate at 0.03 mg/l after 72 hr by spectrophotometry; conditions: ATCC 25923, 72 h, read-out: GI
Vibrio parahaemolyticus [18] = experiment: Antimicrobial activity against Vibrio parahaemolyticus ATCC 33844 assessed as growth inhibition rate at 12 mg/l after 72 hr by spectrophotometry; conditions: ATCC 33844, 72 h, read-out: GI
Staphylococcus aureus [19] = experiment: Antimicrobial activity against Staphylococcus aureus ATCC 25923 assessed as growth inhibition rate at 24 mg/l after 72 hr by spectrophotometry; conditions: ATCC 25923, 72 h, read-out: GI
Staphylococcus aureus [20] = experiment: Antimicrobial activity against Staphylococcus aureus ATCC 25923 assessed as growth inhibition rate at 2.4 mg/l after 72 hr by spectrophotometry; conditions: ATCC 25923, 72 h, read-out: GI
Vibrio parahaemolyticus [21] = experiment: Antimicrobial activity against Vibrio parahaemolyticus ATCC 33844 assessed as growth inhibition rate at 1.2 mg/l after 72 hr by spectrophotometry; conditions: ATCC 33844, 72 h, read-out: GI; procedure, shortened: as §3
Salmonella typhimurium [22] = experiment: Antimicrobial activity against Salmonella enterica subsp. enterica serovar Typhimurium ATCC 14028 assessed as growth inhibition rate at 12 mg/l after 72 hr by spectrophotometry; conditions: ATCC 14028, 72 h, read-out: GI; procedure, shortened: as §1
Listeria monocytogenes [23] = experiment: Antimicrobial activity against Listeria monocytogenes ATCC 19111 assessed as growth inhibition rate at 1.2 mg/l after 72 hr by spectrophotometry; conditions: ATCC 19111, 72 h, read-out: GI; procedure, shortened: as §3
Escherichia coli [24] = experiment: Antimicrobial activity against Escherichia coli O157:H7 ATCC 43894 assessed as growth inhibition rate at 12 mg/l after 72 hr by spectrophotometry; conditions: O157:H7 ATCC 43894, 72 h, read-out: GI
Escherichia coli [25] = experiment: Antimicrobial activity against Escherichia coli O157:H7 ATCC 43894 assessed as growth inhibition rate at 1.2 mg/l after 72 hr by spectrophotometry; conditions: O157:H7 ATCC 43894, 72 h, read-out: GI
Staphylococcus aureus [26] = experiment: Antimicrobial activity against Staphylococcus aureus ATCC 25923 assessed as growth inhibition rate at 12 mg/l after 72 hr by spectrophotometry; conditions: ATCC 25923, 72 h, read-out: GI
Listeria monocytogenes [27] = experiment: Antimicrobial activity against Listeria monocytogenes ATCC 19111 assessed as growth inhibition rate at 24 mg/l after 72 hr by spectrophotometry; conditions: ATCC 19111, 72 h, read-out: GI; procedure, shortened: as §4
Listeria monocytogenes [28] = experiment: Antimicrobial activity against Listeria monocytogenes ATCC 19111 assessed as growth inhibition rate at 2.4 mg/l after 72 hr by spectrophotometry; conditions: ATCC 19111, 72 h, read-out: GI; procedure, shortened: as §4
Listeria monocytogenes [29] = experiment: Antimicrobial activity against Listeria monocytogenes ATCC 19111 assessed as growth inhibition rate at 0.24 mg/l after 72 hr by spectrophotometry; conditions: ATCC 19111, 72 h, read-out: GI; procedure, shortened: as §4
Listeria monocytogenes [30] = experiment: Antimicrobial activity against Listeria monocytogenes ATCC 19111 assessed as growth inhibition rate at 0.03 mg/l after 72 hr by spectrophotometry; conditions: ATCC 19111, 72 h, read-out: GI; procedure, shortened: as §4
Vibrio parahaemolyticus [31] = experiment: Antimicrobial activity against Vibrio parahaemolyticus ATCC 33844 assessed as growth inhibition rate at 24 mg/l after 72 hr by spectrophotometry; conditions: ATCC 33844, 72 h, read-out: GI
Vibrio parahaemolyticus [32] = experiment: Antimicrobial activity against Vibrio parahaemolyticus ATCC 33844 assessed as growth inhibition rate at 2.4 mg/l after 72 hr by spectrophotometry; conditions: ATCC 33844, 72 h, read-out: GI
Vibrio parahaemolyticus [33] = experiment: Antimicrobial activity against Vibrio parahaemolyticus ATCC 33844 assessed as growth inhibition rate at 0.24 mg/l after 72 hr by spectrophotometry; conditions: ATCC 33844, 72 h, read-out: GI
Vibrio parahaemolyticus [34] = experiment: Antimicrobial activity against Vibrio parahaemolyticus ATCC 33844 assessed as growth inhibition rate at 0.03 mg/l after 72 hr by spectrophotometry; conditions: ATCC 33844, 72 h, read-out: GI
Salmonella typhimurium [35] = experiment: Antimicrobial activity against Salmonella enterica subsp. enterica serovar Typhimurium ATCC 14028 assessed as growth inhibition rate at 1.2 mg/l after 72 hr by spectrophotometry; conditions: ATCC 14028, 72 h, read-out: GI; procedure, shortened: as §3
Bacillus cereus [36] = experiment: Antimicrobial activity against Bacillus cereus ATCC 11778 assessed as growth inhibition rate at 12 mg/l after 72 hr by spectrophotometry; conditions: ATCC 11778, 72 h, read-out: GI; procedure, shortened: as §2

C[C@@H]1CC[C@@H]2[C@@H]1[C@H]1[C@@H](CC[C@]2(C)O)C1(C)C [(-)-EPIGLOBULOL]
inhibition of growth at 24 µg/mL (Salmonella typhimurium [1]): 58.1%
inhibition of growth at 2.4 µg/mL (Salmonella typhimurium [2]): 4.9%
inhibition of growth at 0.24 µg/mL (Salmonella typhimurium [3]): 3.9%
inhibition of growth at 0.03 µg/mL (Salmonella typhimurium [4]): 2.2%
inhibition of growth at 24 µg/mL (Bacillus cereus [5]): 95.7%
inhibition of growth at 2.4 µg/mL (Bacillus cereus [6]): 18.6%
inhibition of growth at 0.24 µg/mL (Bacillus cereus [7]): 8.2%
inhibition of growth at 0.03 µg/mL (Bacillus cereus [8]): 0.6%
inhibition of growth at 1.2 µg/mL (Bacillus cereus [9]): 13.9%
inhibition of growth at 1.2 µg/mL (Staphylococcus aureus [10]): 5.8%
inhibition of growth at 12 µg/mL (Listeria monocytogenes [11]): 92%
inhibition of growth at 24 µg/mL (Escherichia coli [12]): 26.3%
inhibition of growth at 2.4 µg/mL (Escherichia coli [13]): 2.1%
inhibition of growth at 0.24 µg/mL (Escherichia coli [14]): 0.7%
inhibition of growth at 0.03 µg/mL (Escherichia coli [15]): 0.3%
inhibition of growth at 0.24 µg/mL (Staphylococcus aureus [16]): 2.6%
inhibition of growth at 0.03 µg/mL (Staphylococcus aureus [17]): 1.7%
inhibition of growth at 12 µg/mL (Vibrio parahaemolyticus [18]): 61.2%
inhibition of growth at 24 µg/mL (Staphylococcus aureus [19]): 99.6%
inhibition of growth at 2.4 µg/mL (Staphylococcus aureus [20]): 5.9%
inhibition of growth at 1.2 µg/mL (Vibrio parahaemolyticus [21]): 11.1%
inhibition of growth at 12 µg/mL (Salmonella typhimurium [22]): 39.1%
inhibition of growth at 1.2 µg/mL (Listeria monocytogenes [23]): 8.2%
inhibition of growth at 12 µg/mL (Escherichia coli [24]): 22.6%
inhibition of growth at 1.2 µg/mL (Escherichia coli [25]): 0.9%
inhibition of growth at 12 µg/mL (Staphylococcus aureus [26]): 99.4%
inhibition of growth at 24 µg/mL (Listeria monocytogenes [27]): 94.3%
inhibition of growth at 2.4 µg/mL (Listeria monocytogenes [28]): 10.1%
inhibition of growth at 0.24 µg/mL (Listeria monocytogenes [29]): 6.1%
inhibition of growth at 0.03 µg/mL (Listeria monocytogenes [30]): 5.8%
inhibition of growth at 24 µg/mL (Vibrio parahaemolyticus [31]): 65.8%
inhibition of growth at 2.4 µg/mL (Vibrio parahaemolyticus [32]): 11.7%
inhibition of growth at 0.24 µg/mL (Vibrio parahaemolyticus [33]): 11.4%
inhibition of growth at 0.03 µg/mL (Vibrio parahaemolyticus [34]): 3.1%
inhibition of growth at 1.2 µg/mL (Salmonella typhimurium [35]): 4.4%
inhibition of growth at 12 µg/mL (Bacillus cereus [36]): 63.6%
